# In the library only some 0.61% were active in any assay of this set; here they are far more common.
# CFTR F508del cor = correctors of CFTR F508del function in bronchial epithelial cells; activity (quench increase), % at 7.58 µM; hit rate 0.36% among 350,000; AID 720511; CFBE cells, YFP halide quenching; stimulated with forskolin plus potentiator P3; % fluorescence drop versus neutral controls;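 active means mean added fluorescence quench of at least 8% versus neutral control, with both replicates also reaching 8%; inconclusive means only one of the mean or replicate conditions met; inactive means mean below 8% and not both replicates reaching 8%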;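 further: cells transiently co-express mutant CFTR-F508del with the halide-sensitive YFP; corrector assay measuring rescue of mutant channel to the surface after 24 h compound exposure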
# E-sel inducer = induces E-selectin expression in human endothelial cells. P16581. HUVEC E-selectin immunofluorescence imaging; normalized: neutral wells 0, TNF-alpha wells 100. activation, % at 7.58 µM. hit rate 0.37% among 260,000;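 active means mean E-selectin-positive cell signal at least 10% of the positive control, reached in at least 60% of replicates, without over 20% cell loss; inconclusive means no rule given, readout overlaps actives, possibly toxicity-flagged; inactive means the rest, including those meeting only one limit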
# Target sequence (P16581 whole entry, looked up): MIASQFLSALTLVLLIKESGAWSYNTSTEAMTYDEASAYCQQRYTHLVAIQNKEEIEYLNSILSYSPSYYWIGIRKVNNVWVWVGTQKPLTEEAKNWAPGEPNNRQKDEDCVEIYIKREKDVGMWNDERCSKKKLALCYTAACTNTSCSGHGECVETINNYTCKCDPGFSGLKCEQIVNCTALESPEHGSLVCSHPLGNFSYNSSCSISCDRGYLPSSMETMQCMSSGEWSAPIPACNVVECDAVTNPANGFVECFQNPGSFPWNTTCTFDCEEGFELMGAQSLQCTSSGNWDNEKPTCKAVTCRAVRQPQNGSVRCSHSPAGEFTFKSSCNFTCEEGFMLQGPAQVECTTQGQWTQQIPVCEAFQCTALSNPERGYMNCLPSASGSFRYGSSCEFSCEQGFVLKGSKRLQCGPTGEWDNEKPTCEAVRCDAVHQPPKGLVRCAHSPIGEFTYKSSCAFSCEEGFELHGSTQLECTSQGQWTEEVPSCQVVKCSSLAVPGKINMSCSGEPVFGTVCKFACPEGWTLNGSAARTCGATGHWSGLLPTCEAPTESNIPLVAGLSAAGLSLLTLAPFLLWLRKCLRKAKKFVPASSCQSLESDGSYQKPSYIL
#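 System: HUVEC / Compound: single concentration / Signal: immunofluorescence imaging / Read-out: percent E-selectin-positive cells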
# Xi reactivation = X-chromosome reactivation activator | hit rate 0.055% among 360,000 | XiGFP mouse fibroblasts, % GFP-positive cells imaging, 3 d; cells co-treated with 5-aza-dC sensitizer; scaled so ellipticine positive control = 100% | activation, % at 7.58 µM;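 active means mean normalized replicate activation at least 10% and every replicate at or above 10%; inconclusive means only one of the two criteria met; inactive means mean below 10% and not all replicates reach 10%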;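 further: 0% = median of on-plate neutral control wells and 100% = ellipticine 6 µM median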
#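 Schedule: 3 d treatment, 15 min room-temperature fixation; system: 68-5-11 XiGFP fibroblast line; buffer or medium: DMEM plus 5-aza-dC sensitizer; control set: ellipticine 6 µM positive control; compound: one concentration, pinned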
# Starred values were filed as active, the others as inactive; ? = inconclusive; . = not tested or not shown; ! = not confirmed by another sample.
SMILES,CFTR F508del cor,E-sel inducer,Xi reactivation
C=C(C)CCC(C)N1CCC(n2nccc2NC(=O)CCOc2ccccc2)CC1 (centres undefined),-1.0,43.5*,0.0
COc1ccc(CN(C)C[C@H]2Oc3ccc(NC(=O)CCC(F)(F)F)cc3C(=O)N([C@@H](C)CO)C[C@@H]2C)cc1,-3.8,.,0.1
O=C(c1cccc(F)c1)N1C[C@@H]2[C@H](c3ccccc31)[C@@H](CO)N2C(=O)C1CCOCC1,1.4,-0.1,0.4
COc1ccc(/C=N/NC(=O)c2c(C)nc3ccc(Br)cn23)cc1OC,10.4*,.,-0.1
C[C@H]1CC(=O)N[C@@H](c2ccccc2)C/C=C\C[C@H](c2ccc3c(c2)OCO3)NC1=O,.,.,0.0
C[C@@H]1CN([C@@H](C)CO)C(=O)Cc2cc(NC(=O)c3ccncc3)ccc2O[C@@H]1CN(C)S(=O)(=O)c1cn(C)cn1,0.0,320.9*,0.0
O=C(CCCCCN1C(=O)c2cccc3cccc(c23)C1=O)NCCCO,0.5,-0.3,0.0
CCC(=O)N/N=C/c1ccc(-c2ccc([N+](=O)[O-])cc2)o1,3.4,.,0.0
OC(Cc1ccccc1Br)c1ncc(-c2ccc(Cl)cc2)[nH]1 (centres undefined),1.4,159.4*,0.1
CC(C)(C)C(=O)/C=c1\s/c(=C\c2ccc(-c3ccc([N+](=O)[O-])cc3)o2)c(=O)n1CC(=O)NC(N)=O,-13.7,5.6,109.9*
CC(=O)c1c(C)oc2c1C(=O)c1ccccc1C2=O,.,0.2,0.0
C[C@H](CO)N1C[C@H](C)[C@@H](CN(C)S(=O)(=O)c2ccccc2)Oc2ccc(NC(=O)Nc3ccc(C(F)(F)F)cc3)cc2C1=O,-2.5,430.8*!,-0.2
CN1/C(=C\C=N\O)C(C)(C)c2ccccc21,.,.,0.3
C[C@@H]1CN([C@H](C)CO)S(=O)(=O)c2ccc(C#Cc3ccc(F)cc3)cc2O[C@@H]1CN(C)C(=O)NC1CCCC1,1.7,0.1,-1.3
O=C(Nc1nc(-c2ccccn2)cs1)c1ccc(F)c(S(=O)(=O)N2CCOCC2)c1,22.5*,.,0.8
C[C@@H]1CN([C@H](C)CO)C(=O)c2cc(-c3ccc(F)cc3)cnc2O[C@H]1CN(C)Cc1cccnc1,0.3,0.3,-0.4
NC(=S)Nc1cccc2[nH]ncc12,-1.0,1.5,0.0
CNC[C@H]1OCCCC[C@@H](C)Oc2ccc(NS(=O)(=O)c3cn(C)cn3)cc2C(=O)N([C@@H](C)CO)C[C@@H]1C,0.8,-0.3,0.0
CCOC(=O)Cn1c(=NC(=O)c2ccc([N+](=O)[O-])s2)sc2ccccc21,.,3.9,17.5*
CC(C)C#Cc1ccc2c(c1)O[C@@H](CN(C)C(=O)C1CCC1)[C@H](C)CN([C@H](C)CO)S2(=O)=O,-1.5,0.2,-1.2
Cc1ccc(C(OCC(O)CN2CCCCC2)c2ccccc2)cc1 (centres undefined),1.8,0.0,0.1
C[C@H](CO)N1C[C@H](C)[C@H](CN(C)Cc2ccncc2)Oc2c(NC(=O)C3CCCCC3)cccc2C1=O,-2.4,-0.2,-0.1
C[C@H]1CCCCO[C@@H](CN(C)C(=O)Nc2ccc(C(F)(F)F)cc2)[C@@H](C)CN([C@@H](C)CO)C(=O)c2cc(NC(=O)Nc3ccc(F)cc3)ccc2O1,8.3*,0.2,0.0
Cc1cc(C)c2nc(C)cc(Nc3ccc(C(=O)NCCO)cc3)c2c1,0.0,0.1,0.0
Cc1ccc(S(=O)(=O)Nc2ccc3c(c2)CC(=O)N([C@@H](C)CO)C[C@@H](C)[C@H](CN(C)S(=O)(=O)c2ccc(F)cc2)O3)cc1,-0.8,0.0,-0.2
SMILES,CFTR F508del cor,E-sel inducer,Xi reactivation
CO[C@@H]1CN(C)C(=O)c2cc(NC(=O)c3ccccc3)ccc2OC[C@@H](C)N(CC2CC2)C[C@H]1C,1.1,-0.3,-0.3
C/C(=N\Nc1ncnc2sc(C)c(C)c12)c1ccccn1,21.4*,.,84.8*
Cc1nn2cc(-c3cccc(Cl)c3)cnc2c1Br,9.5*,-3.7,0.4
OC[C@@H]1[C@@H](c2ccc(C#CC3(O)CCCC3)cc2)[C@@H]2CN(Cc3ccncc3)CCCCN12,0.1,-0.3,0.0
CC(=O)N1CCN(C(=O)c2cccc(S(=O)(=O)N3c4ccccc4CC3C)c2)CC1 (centres undefined),2.4,1.4,0.3
CN(C)C(=O)C[C@@H]1CC[C@H]2[C@@H](COC[C@H](O)CN2Cc2nccs2)O1,0.7,0.0,0.0
Cn1c(NCc2ccccc2F)nc2cc(-c3ccsc3)sc2c1=O,8.1*,-0.1,0.0
COc1ccc(OCC(=O)N/N=C/C=C/c2ccccc2)cc1,9.0*,1.2,-0.1
Nc1ccn([C@@H]2O[C@H](C(=O)NCC(F)(F)F)[C@@H](O)[C@H]2O)c(=O)n1,10.1*,3.5,0.0
O=C(NCCN1CCCC1)[C@@H]1N[C@@H]2c3ccc(C4=CCCCC4)c(=O)n3C[C@@H]2[C@H]1CO,-2.4,0.1,0.1
COc1ccc(S(=O)(=O)N2CCOCC2)cc1NC(=O)COC(=O)C1COc2ccccc2O1 (centres undefined),.,117.8*,0.5
COc1cc2c3nnc(-c4ccc(F)cc4)c-3cn(Cc3cccc(C)c3)c2cc1OC,-1.0,-0.1,82.2*
C[C@H]1CN([C@@H](C)CO)S(=O)(=O)c2ccc(-c3cccnc3)cc2O[C@H]1CN(C)C(=O)c1ccc2c(c1)OCO2,1.0,0.1,-1.1
CC(=Nc1ccccc1O)c1sc2ccccc2c1O,10.1*,-0.2,0.0
Cc1sc2ncnc(N/N=C/c3cccc(O)c3)c2c1C,.,.,0.0
O=C(N/N=C/c1c[nH]c2ccccc12)c1[nH]c2ccc(Br)cc2c1-c1ccccc1,.,.,-0.1
O=C(C[C@@H]1CC[C@@H]2[C@H](COC[C@H](O)CN2Cc2ccc(Oc3ccccc3)cc2)O1)Nc1nccs1,6.7,-0.2,0.8
COc1ccc(OC)c(Nc2c3ccccc3nc3ccccc23)c1,-0.6,0.5,0.0
CCN(CC)CCCNC(=O)c1cc2c(=O)n(CC)c3ccccc3c2s1,-0.1,10.9,0.0
O=c1cc(-c2ccccc2)nc2cc(-c3ccc(F)cc3)[nH]n12,-0.9,.,0.3
Cc1cc(C(=O)Nc2cccc3c2O[C@H](CN(C)S(=O)(=O)c2c(C)noc2C)[C@H](C)CN([C@@H](C)CO)C3=O)n(C)n1,1.5,-0.1,0.0
COc1ccc([C@@H]2[C@@H]3C(=O)N(C(C)(C)C)C(=O)[C@@H]3[C@]3(Cc4ccccc4)C(=O)N(c4ccc(OC)cc4)C(=O)N23)cc1,2.9,0.3,3.7
COc1ccc(CN(C)C[C@@H]2Oc3c(NC(=O)c4cnccn4)cccc3C(=O)N([C@@H](C)CO)C[C@H]2C)cc1,-0.4,53.7*,-0.2
N#CC(C#N)=C1C=CC=CN1/C(=C\c1ccco1)C(=O)c1ccc(Cl)cc1,-9.5,.,7.6
Cn1c(=O)c([N+](=O)[O-])c(NCC(O)c2ccccc2)c2ccccc21 (centres undefined),.,.,0.0
Cn1cc(C2=C(c3ccc(Cl)cc3Cl)C(=O)NC2=O)c2ccccc21,0.3,0.5,58.5*
C=C1SC(Nc2c(C)cccc2C)=NC12CCCCC2,2.8,.,-0.1
CC(N)=Nc1ccc([N+](=O)[O-])cc1,.,0.4,-0.1
O=C(C[C@@H]1CC[C@H](NS(=O)(=O)c2ccccc2)[C@@H](CO)O1)NCc1ccc(Cl)c(Cl)c1,-2.0,2.4,0.3
